Measurements gathered from unrelated publications.
Lines come from different studies, so protocols differ.
SLC18A2: Synaptic vesicular amine transporter (SLC18A2, Homo sapiens, UniProt Q05940)
LATS1: Serine/threonine-protein kinase LATS1 (LATS1, Homo sapiens, UniProt O95835)
CA1: Carbonic anhydrase 1 (CA1, Homo sapiens, UniProt P00915)

OC1(c2ccc(Cl)c(C(F)(F)F)c2)CCN(CCCC(c2ccc(F)cc2)c2ccc(F)cc2)CC1 — IC50 (SLC18A2; transporter uptake; inhibitor; radiometric; cell membranes): 0.594 µM
Cc1cc(-c2ccnc3[nH]cc(F)c23)cc(F)c1[C@@]1(O)[C@H](C)CN(C2COC2)C[C@@H]1C — IC50 (LATS1; target engagement in cells; BRET): 0.058 µM
N#Cc1ccc2[nH]cc(CCCCN3CCN(c4ccc5oc(C(N)=O)cc5c4)CC3)c2c1 — IC50 (SLC18A2; transporter uptake; inhibitor; radiometric; cell membranes): 0.069 µM
NC(=O)c1nnn(Cc2cc(Cl)c(C(=O)c3ccc(Cl)cc3)c(Cl)c2)c1N — IC50 (Alpha-2A adrenergic receptor (ADRA2A, Homo sapiens, UniProt P08913); cAMP; antagonist): 0.612 µM
Cc1cc(-c2ccnc3[nH]cc(F)c23)cc(F)c1[C@@]1(O)[C@H](C)CN(C2CCS(=O)(=O)CC2)C[C@@H]1C — IC50 (LATS1; target engagement in cells; BRET): 0.136 µM
CCCCN(CCCC)CCC(O)c1cc2c(Cl)cc(Cl)cc2c2cc(C(F)(F)F)ccc12 (centres unmarked) — IC50 (SLC18A2; transporter uptake; inhibitor; radiometric; cell membranes): 0.94 µM
CC(C)[C@H](N)C(=O)OCCOCn1cnc2c(=O)[nH]c(N)nc21 — IC50 (Carbonic anhydrase 2 (CA2, Homo sapiens, UniProt P00918); enzyme activity; inhibitor; absorbance; pH 7.4): 9.1 µM
OC1(c2ccc(-c3ccnc4[nH]cc(F)c34)cc2)CCCNC1 (centres unmarked) — IC50 (LATS1; target engagement in cells; BRET): 9.97 µM
CCOCCn1c(C2CCN(CCc3ccc(C(C)(C)C(=O)O)cc3)CC2)nc2ccccc21 — IC50 (CA1; enzyme activity; inhibitor; absorbance; pH 7.4): 14 µM
COc1cc2ncnc(Nc3ccc(F)c(Cl)c3)c2cc1NC(=O)/C=C/CN1CCCCC1 — IC50 (SLC18A2; transporter uptake; inhibitor; radiometric; cell membranes): 0.433 µM
COc1ccnc(C[S+]([O-])c2nc3ccc(OC(F)F)cc3[nH]2)c1OC (centres unmarked) — IC50 (CA1; enzyme activity; inhibitor; absorbance; pH 7.4): 10.6 µM
OC1(c2ccc(-c3ccnc4[nH]cc(F)c34)cc2)CNC1 — IC50 (LATS1; target engagement in cells; BRET): 28.4 µM
OCCOCCN1CCN(C(c2ccccc2)c2ccc(Cl)cc2)CC1 (centres unmarked) — IC50 (CA1; enzyme activity; inhibitor; absorbance; pH 7.4): 15.1 µM
CC(=O)N1C[C@@H](C)[C@](O)(c2c(C)cc(-c3ccnc4[nH]cc(F)c34)cc2F)[C@@H](C)C1 — IC50 (LATS1; target engagement in cells; BRET): 0.077 µM
Nc1nc2c(ncn2COCCO)c(=O)[nH]1 — IC50 (CA1; enzyme activity; inhibitor; absorbance; pH 7.4): 10.8 µM
OC1(c2ccc(-c3ccnc4[nH]cc(F)c34)cc2)CCNC1 (centres unmarked) — IC50 (LATS1; target engagement in cells; BRET): 10.3 µM
CCOc1ccccc1OCCN[C@H](C)Cc1ccc(OC)c(S(N)(=O)=O)c1 — IC50 (SLC18A2; transporter uptake; inhibitor): 1.86 µM
C=CCNc1c2c([nH]c(=O)c1C(=O)OCC)CCC2 — IC50 (Gag-Pol polyprotein, reverse transcriptase (gag-pol, Human immunodeficiency virus 1, UniProt P03366); enzyme activity; inhibitor): > 100 µM
O=C(O)COCCN1CCN(C(c2ccccc2)c2ccc(Cl)cc2)CC1 (centres unmarked) — IC50 (CA1; enzyme activity; inhibitor; absorbance; pH 7.4): 14.6 µM
Clc1ccc(Cn2c(CN3CCCC3)nc3ccccc32)cc1 — IC50 (SLC18A2; transporter uptake; inhibitor): 7.23 µM
